Experiments:
HeLa cells = type: cell-based; conditions: Ru 100 μM + HCPs 300 μM; for Nuclear uptake of [Ru(bpy)2(dppz)]^2+ in full medium: full medium containing serum, CLSM
[1] = n-Octanol/aqueous partitioning; type: physicochemical; conditions: n-octanol / Tris–HCl buffer 10 mM pH 7.4, Ru 100 μM
Summary of the method: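 Shake-flask partitioning of the Ru complex between n-octanol and aqueous Tris–HCl (10 mM, pH 7.4), run with or without highly chlorinated phenols (penta-, tetra- or trichlorophenols) at different Ru:phenol ratios. The complex was quantified in each phase by UV-vis absorbance. Ion-pair lipophilicity is reported as n-octanol-phase absorption intensity at Ru/phenol 1:10, multiplied by 10.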

[2] = ref [52]; cited from earlier work
[3] = ref [53],[54]; cited from earlier work

Structure (SMILES) | Nuclear uptake of [Ru(bpy)2(dppz)]^2+ in full medium (HeLa cells) | Lipophilicity of the ion-pairing complex formed with [Ru(bpy)2(dppz)]Cl2 [1] | log Kow [2] | pKa [3] | Cellular and nuclear uptake of [Ru(bpy)2(dppz)]^2+ by luminescence (HeLa cells; serum-free medium, flow cytometry and CLSM)
Oc1c(Cl)c(Cl)c(Cl)c(Cl)c1Cl [PCP, pentachlorophenol] | facilitated | most lipophilic | 5.01 |  | 
Oc1cc(Cl)c(Cl)c(Cl)c1Cl [2,3,4,5-TeCP, 2,3,4,5-tetrachlorophenol] | facilitated | least hydrophobic | 4.95 | 5.64 | most effective

From paper PMC6847114 (Nucleic Acids Research, 2019)
